Source: ChEMBL document CHEMBL5029182, “Discovery of aryl aminothiazole γ-secretase modulators with novel effects on amyloid β-peptide production” (Bioorg Med Chem Lett, 2021)
Calls of active or inactive are those of the source. The calls are words filed in the database; no cut-off is given here.

Tests used:
Assay type in all cases: cell-based
[1] = molecular target: T1, Gamma-secretase (Homo sapiens) (UniProt Q96BI3+Q9NZ42+Q8WW43+P49768+Q92542+P49810); test: Modulation of gamma secretase in HEK293 cells expressing APP-C99 assessed as effect on amyloid beta peptide levels at up to 10 uM incubated for 2 hrs by sandwich ELISA; details: dose microM <=10, time 2.0 hrs
Outline: (§1)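 Concentration-response in HEK293 cells stably expressing C99 (APP C-terminal 99 residues with signal sequence), up to a maximum of 10 μM. Secreted Aβ37, Aβ38, Aβ40 and Aβ42 in medium each measured by a specific sandwich ELISA. Total secreted Aβ also determined by ELISA. Levels compared against DMSO vehicle alone.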

[2] = molecular target: T1, Gamma-secretase (Homo sapiens); test: Modulation of gamma secretase in HEK293 cells expressing APP-C99 assessed as decrease in Abeta40 levels at 5 uM incubated for 2 hrs by sandwich ELISA
Outline: (§2)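 HEK293 cells stably expressing C99 with signal sequence, grown in 24-well plates. Single compound concentration 5 μM as initial screen. Aβ37, Aβ38, Aβ40 and Aβ42 secreted into medium each quantified by a specific two-antibody sandwich ELISA. Levels compared with DMSO vehicle alone.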

[3] = molecular target: T1, Gamma-secretase (Homo sapiens); test: Modulation of gamma secretase in HEK293 cells expressing APP-C99 assessed as increase in Abeta37 levels at 5 uM incubated for 2 hrs by sandwich ELISA; outline: as §2
[4] = molecular target: T1, Gamma-secretase (Homo sapiens); test: Modulation of gamma secretase in HEK293 cells expressing APP-C99 assessed as decrease in Abeta42 levels at 5 uM incubated for 2 hrs by sandwich ELISA; outline: as §2
[5] = molecular target: T1, Gamma-secretase (Homo sapiens); test: Modulation of gamma secretase in HEK293 cells expressing APP-C99 assessed as increase in Abeta38 levels at 5 uM incubated for 2 hrs by sandwich ELISA; outline: as §2
[6] = molecular target: T1, Gamma-secretase (Homo sapiens); test: Modulation of gamma secretase in HEK293 cells expressing APP-C99 assessed as decrease in Abeta42 levels incubated for 2 hrs by sandwich ELISA
Outline: (§3)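 HEK293 cells transiently transfected with C99 (APP C-terminal fragment carrying a signal sequence for membrane insertion) and treated over a concentration range. Secreted Aβ37, Aβ38, Aβ40 and Aβ42 in medium each detected by a specific two-antibody sandwich ELISA. Levels expressed relative to DMSO vehicle alone.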

[7] = molecular target: T1, Gamma-secretase (Homo sapiens); test: Modulation of gamma secretase in HEK293 cells expressing APP-C99 assessed as increase in Abeta37 levels incubated for 2 hrs by sandwich ELISA; details: filed as modulator; outline: as §3
[8] = molecular target: T1, Gamma-secretase (Homo sapiens); test: Modulation of gamma secretase in HEK293 cells expressing APP-C99 assessed as decrease in Abeta40 levels incubated for 2 hrs by sandwich ELISA; outline: as §3
[9] = molecular target: T1, Gamma-secretase (Homo sapiens); test: Modulation of gamma secretase in HEK293 cells expressing APP-C99 assessed as increase in Abeta38 levels incubated for 2 hrs by sandwich ELISA; details: filed as modulator; outline: as §3
[10] = molecular target: T1, Gamma-secretase (Homo sapiens); test: Modulation of gamma secretase in HEK293 cells expressing APP-C99 assessed as increase in Abeta37 levels at up to 10 uM incubated for 2 hrs by sandwich ELISA; details: filed as modulator, dose microM <=10, time 2.0 hrs; outline: as §1
[11] = molecular target: T1, Gamma-secretase (Homo sapiens); test: Modulation of gamma secretase in HEK293 cells expressing APP-C99 assessed as decrease in Abeta42 levels at up to 10 uM incubated for 2 hrs by sandwich ELISA; details: dose microM <=10, time 2.0 hrs; outline: as §1
[12] = molecular target: T1, Gamma-secretase (Homo sapiens); test: Modulation of gamma secretase in HEK293 cells expressing APP-C99 assessed as decrease in Abeta40 levels at up to 10 uM incubated for 2 hrs by sandwich ELISA; details: dose microM <=10, time 2.0 hrs; outline: as §1
[13] = molecular target: T1, Gamma-secretase (Homo sapiens); test: Modulation of gamma secretase in HEK293 cells expressing APP-C99 assessed as increase in Abeta38 levels at up to 10 uM incubated for 2 hrs by sandwich ELISA; details: dose microM <=10, time 2.0 hrs; outline: as §1

Compound | Activity [2] | Activity ([3]; filed as modulator) | Activity [4] | Activity ([5]; filed as modulator) | also measured
Cc1ccc(Nc2nc(-c3ccc(-n4cnc(C)c4)c(F)c3)cs2)c(C)c1 |  |  |  |  | Activity [1]: inactive
Cc1cn(-c2ccc(-c3csc(Nc4ccccc4)n3)cc2F)cn1 |  |  |  |  | Activity [1]: inactive
Cc1cn(-c2ccc(-c3csc(Nc4ccc(O)cc4)n3)cc2F)cn1 |  |  |  |  | Activity ([1]; filed as modulator): Active
Cc1cn(-c2ccc(-c3csc(Nc4ccc(F)cc4)n3)cc2F)cn1 | inactive | Active | inactive | Active | 
Cc1cn(-c2ccc(-c3csc(NC4CCCCC4)n3)cc2F)cn1 |  |  |  |  | Activity ([1]; filed as modulator): Active
Cc1cn(-c2ccc(-c3csc(NCc4ccccc4)n3)cc2F)cn1 |  |  |  |  | Activity ([1]; filed as modulator): Active
Cc1cn(-c2ccc(-c3csc(Nc4cc(Cl)c(Cl)cc4Cl)n3)cc2F)cn1 | inactive |  | inactive |  | Activity [3]: inactive; Activity [5]: inactive
Cc1cn(-c2ccc(-c3csc(Nc4ccc(F)cc4F)n3)cc2F)cn1 | inactive | Active | inactive | Active | 
Cc1ccc(Nc2nc(-c3ccc(-n4cnc(C)c4)c(F)c3)cs2)c(F)c1 |  |  |  |  | Activity [6]: inactive; Activity [7]: Dose-Dependent Effect; Activity [8]: inactive; Activity [9]: Dose-Dependent Effect
CCc1cc(Nc2nc(-c3ccc(-n4cnc(C)c4)c(F)c3)cs2)c(C)cc1C |  |  |  |  | Activity ([1]; filed as modulator): Active
Cc1cn(-c2ccc(-c3csc(Nc4c(F)cc(F)cc4F)n3)cc2F)cn1 |  | Active |  | Active | Activity ([2]; filed as modulator): Active; Activity ([4]; filed as modulator): Active
CCc1cc(Nc2nc(-c3ccc(-n4cnc(C)c4)c(F)c3)cs2)c(F)cc1C |  |  |  |  | Activity ([2]; filed as modulator): Active; Activity ([4]; filed as modulator): Active
Cc1cn(-c2ccc(-c3csc(Nc4cccc(F)c4F)n3)cc2F)cn1 | inactive |  | inactive |  | Activity [3]: inactive; Activity [5]: inactive
Cc1cn(-c2ccc(-c3csc(Nc4ccc(Cl)cc4Cl)n3)cc2F)cn1 | inactive | Active | inactive | Active | 
Cc1ccc(F)c(Nc2nc(-c3ccc(-n4cnc(C)c4)c(F)c3)cs2)c1 |  |  |  |  | Activity [6]: inactive; Activity [7]: Dose-Dependent Effect; Activity [8]: inactive; Activity [9]: Dose-Dependent Effect
Cc1cn(-c2ccc(-c3csc(Nc4cc(F)c(C)cc4C)n3)cc2F)cn1 | inactive |  | inactive |  | Activity [3]: inactive; Activity [5]: inactive
Cc1cn(-c2ccc(-c3csc(Nc4ccc(F)cc4C)n3)cc2F)cn1 |  |  |  |  | Activity [6]: inactive; Activity [7]: Dose-Dependent Effect; Activity [8]: inactive; Activity [9]: Dose-Dependent Effect
Cc1cn(-c2ccc(-c3csc(Nc4ccc(F)c(F)c4)n3)cc2F)cn1 | inactive |  | inactive |  | Activity [3]: inactive; Activity [5]: inactive
Cc1cn(-c2ccc(-c3csc(Nc4cc(C)c(F)cc4C)n3)cc2F)cn1 | inactive | Active | inactive | Active | 
Cc1cn(-c2ccc(-c3csc(Nc4c(F)cccc4F)n3)cc2F)cn1 | inactive |  | inactive |  | Activity [3]: inactive; Activity [5]: inactive
Cc1cn(-c2ccc(-c3csc(Nc4cc(F)c(F)cc4F)n3)cc2F)cn1 |  |  |  |  | Activity [10]: Active; Activity [11]: inactive; Activity [12]: inactive; Activity [13]: inactive
Cc1cn(-c2ccc(-c3csc(Nc4ccc([N+](=O)[O-])cc4)n3)cc2F)cn1 |  |  |  |  | Activity ([1]; filed as modulator): Active
Cc1cn(-c2ccc(-c3csc(Nc4cc(Br)c(Br)cc4Br)n3)cc2F)cn1 | inactive | Active | inactive | Active | 
Cc1cn(-c2ccc(-c3csc(NC4C5CC6CC(C5)CC4C6)n3)cc2F)cn1 (stereo unspecified) |  |  |  |  | Activity ([1]; filed as modulator): Active
Cc1cn(-c2ccc(-c3csc(Nc4cccc(F)c4)n3)cc2F)cn1 | inactive | Active | inactive | Active | 
Cc1cn(-c2ccc(-c3csc(Nc4cc(C)c(C)cc4F)n3)cc2F)cn1 | inactive | Active | inactive | Active | 
Cc1cn(-c2ccc(-c3csc(Nc4cc(C)c(C)cc4C)n3)cc2F)cn1 |  |  |  |  | Activity ([1]; filed as modulator): Active
Cc1cn(-c2ccc(-c3csc(Nc4cc(F)ccc4F)n3)cc2F)cn1 | inactive |  | inactive |  | Activity [3]: inactive; Activity [5]: inactive
Cc1cn(-c2ccc(-c3csc(Nc4cc(F)ccc4C)n3)cc2F)cn1 |  |  |  |  | Activity [6]: inactive; Activity [7]: Dose-Dependent Effect; Activity [8]: inactive; Activity [9]: Dose-Dependent Effect
Cc1cn(-c2ccc(-c3csc(Nc4ccccc4F)n3)cc2F)cn1 | inactive | Active | inactive | Active | 
